From ChEMBL document CHEMBL3351544, “Discovery of (S)-1-(1-(Imidazo[1,2-a]pyridin-6-yl)ethyl)-6-(1-methyl-1H-pyrazol-4-yl)-1H-[1,2,3]triazolo[4,5-b]pyrazine (volitinib) as a highly potent and selective mesenchymal-epithelial transition factor (c-Met) inhibitor in clinical development for treatment of cancer” (J Med Chem, 2014)
In brackets after ≈: the same amount, converted by molar mass. Each block holds one molecule with its values, some of them ahead of it.

Tests used:
[1] = target: T1, Hepatocyte growth factor receptor (Homo sapiens, UniProt P08581); assay: Inhibition of c-Met (unknown origin) using Poly E4Y substrate and ATP incubated for 45 mins by fluorescence polarization assay
[2] = Solubility of the compound in aqueous buffer at pH 7.4 by HPLC method; format: physicochemical
Outline: (§1)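 Excess solid shaken 48 h at 20 °C in pH 1.2 KCl/HCl buffer or pH 7.4 sodium phosphate buffer. Centrifuged 10 min at 4000 rpm, supernatant diluted in mobile phase and quantified by HPLC.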

[3] = Solubility of the compound in aqueous buffer at pH 1.2 by HPLC method; format: physicochemical; outline: as §1
NCI-H441 = assay: Antiproliferative activity against human NCI-H441 cells assessed as HGF-induced proliferation after 72 hrs by MTT assay; conditions: NCI-H441, 72 h
[4] = Metabolic stability in mouse liver microsomes assessed as compound remaining at 1 uM after 30 mins; format: ADME; conditions: read-out: Stability
Outline: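 Compound at 1 µM incubated in duplicate with mouse liver microsomes (0.5 mg/mL). Final 3 mM MgCl2 and 1 mM EDTA, NADPH-regenerating system in 50 mM potassium phosphate, pH 7.4. Incubated at 37 °C for 0 and 30 min, DMSO at most 0.1%. Quenched with cold acetonitrile containing internal standard, centrifuged, supernatant analysed. Reported as % parent remaining.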

[5] = Oral bioavailability in ICR mouse at 14.1 mg/kg; format: ADME, organism-based; conditions: in vivo
Outline: (§2)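 Male ICR mice, n=3. Oral dose 14.1 mg/kg as a suspension in 0.5% CMC acidified with HCl to pH 2.1. Paired iv arm at 2.5 mg/kg in saline with 10% Solutol HS 15, 10% ethanol and 0.25% DMSO. Staggered blood sampling between 5 min and 24 h post-dose. Plasma levels measured by LC/MS/MS.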

[6] = Cmax in ICR mouse at 14.1 mg/kg, po; format: ADME, organism-based; set-up: dose 14.1 mg/kg, route oral; conditions: in vivo; outline: as §2
[7] = Plasma clearance in ICR mouse at 2.5 mg/kg, iv; format: ADME, organism-based; set-up: dose 2.5 mg/kg, route intravenous
Outline: (§3)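 Male ICR mice, n=3, given 2.5 mg/kg iv in saline containing 10% Solutol HS 15, 10% ethanol and 0.25% DMSO. Blood sampled at staggered times from 5 min to 24 h. Plasma concentrations measured by LC/MS/MS. Parameters derived from the iv dosing.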

[8] = Half life in ICR mouse at 14.1 mg/kg, po; format: ADME, organism-based; set-up: dose 14.1 mg/kg, route oral; conditions: in vivo; outline: as §2
[9] = Apparent volume of distribution in ICR mouse at 2.5 mg/kg, iv; format: ADME, organism-based; set-up: dose 2.5 mg/kg, route intravenous; conditions: in vivo, read-out: Vz; outline: as §3
[10] = AUC (0 to 8 hrs) in ICR mouse at 14.1 mg/kg, po; format: ADME, organism-based; set-up: time < 8 hr, dose 14.1 mg/kg, route oral; conditions: plasma; outline: as §2
Mus musculus [11] = assay: Inhibition of c-Met autophosphorylation in mouse xenografted with human NCI-H441 cells at 3 mg/kg, po administered as single doss after 6 hrs by ELISA method; format: functional; conditions: NCI-H441, 6 h
Outline: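 Female athymic mice, 6-8 weeks old, n=4, co-implanted subcutaneously with 2×10^6 NCI-H441 cells and 1×10^6 HGF-secreting MRC-5 cells. At 300 mm3, about two weeks, given a single 3 mg/kg oral dose in 0.5% CMC, pH 2.1. Tumours harvested at 6 h and homogenised in lysis buffer with phosphatase and protease inhibitors. Phospho-Met and total Met measured by ELISA, compared with vehicle.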

Mus musculus [12] = assay: Toxicity in human U87MG cells xenografted mouse model assessed as body weight loss at 1 to 10 mg/kg, po once daily up to 21 days; format: organism-based, U-87MG ATCC; set-up: dose 1-10 mg/kg, route oral; conditions: in vivo, 504 h
Outline: (§4)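 Female athymic nude mice, 6-8 weeks old, inoculated in the flank with 3×10^6 U87MG glioma cells. Randomised once tumours reached 200 mm3. Dosed orally once daily for 21 days in 0.5% CMC-Na, pH 2.1, against vehicle controls. Tumour size measured 2-3 times weekly; volume = L×W²/2. %TGI from change in mean volume, first to last treatment day. Body weight recorded.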

[13] = Antitumor activity against human U87MG cells xenografted in mouse model assessed as tumor growth inhibition at 1 mg/kg, po once daily up to 21 days; format: functional, U-87MG ATCC; conditions: U-87 MG, 504 h, read-out: TGI; outline: as §4
[14] = Metabolic stability in human liver S9 fraction assessed as compound remaining in absence of NADPH at 1 mg/mL after 60 mins by LC-MS/PDA analysis; format: ADME; conditions: read-out: Stability
Outline: (§5)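 Compound incubated at 37 °C for 0 and 60 min with human liver S9 (1 mg/ml). Buffer was 50 mM potassium phosphate, pH 7.4, with 3 mM MgCl2 and 1 mM EDTA, with or without an NADPH-regenerating system. Stopped with ice-cold acetonitrile, supernatant dried and reconstituted in 50% methanol. Analysed by LC-MSn/PDA; relative amounts estimated from UV peak intensity at 348 nm.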

U-87MG ATCC = assay: Antitumor activity against human U87MG cells xenografted in mouse model assessed as tumor growth inhibition at 1 to 10 mg/kg, po once daily up to 21 days; format: functional, organism-based
Outline: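 Female athymic nude mice (6-8 weeks) inoculated in the flank with U87MG glioma cells (3×10^6/mouse). At 200 mm3 tumours, randomized to vehicle or treatment. Oral dosing once daily at 1.0, 2.5 and 10.0 mg/kg in 0.5% CMC-Na, pH 2.1, for 21 days. Tumour size measured 2-3 times weekly, TV=(L×W²)/2. %TGI from mean volume change from first to last treatment day versus vehicle.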

[15] = Antitumor activity against human U87MG cells xenografted in mouse model assessed as tumor growth inhibition at 2.5 mg/kg, po once daily up to 21 days; format: functional, U-87MG ATCC; conditions: U-87 MG, 504 h, read-out: TGI; outline: as §4
[16] = Antitumor activity against human U87MG cells xenografted in mouse model assessed as tumor growth inhibition at 10 mg/kg, po once daily up to 21 days; format: functional, U-87MG ATCC; conditions: U-87 MG, 504 h, read-out: TGI; outline: as §4
[17] = target: T1, Hepatocyte growth factor receptor; assay: Inhibition of c-Met autophosphorylation in human NCI-H441 cells for 1 hr by ELISA; format: cell-based
[18] = Metabolic stability in human liver S9 fraction assessed as compound remaining in presence of NADPH at 1 mg/mL after 60 mins by LC-MS/PDA analysis; format: ADME, subcellular; conditions: read-out: Stability; outline: as §5

SMILES: Cn1cc(-c2cnc3nnn(Cc4ccc5ncccc5c4)c3c2)cn1
IC50 [1]: > 1000 nM

SMILES: C[C@@H](c1ccc2nccn2c1)n1nnc2nc(O)c(-c3cnn(C)c3)nc21
solubility [2]: 0.02 mg/mL (≈ 0.0553 mM) | solubility [3]: 20.9 mg/mL (≈ 57.8 mM)

SMILES: Cn1cc(-c2cnc3nnn(Cc4ccc5nccn5n4)c3n2)cn1
IC50 (NCI-H441): 443 nM

SMILES: N#Cc1ccc(-c2cnc3nnn(Cc4ccc5nccn5c4)c3n2)cn1
IC50 (NCI-H441): 203 nM

SMILES: C[C@@H](c1ccc2nccn2c1)n1nnc2ncc(-c3cnn(C)c3)nc21 [SAVOLITINIB]
inhibition in vivo at 3 mg/kg (Mus musculus [11]): 84.7% | bioavailability [5]: 27.2% | solubility [2]: 0.02 mg/mL (≈ 0.0579 mM) | Activity (Mus musculus [12]): Non-toxic | inhibition in vivo at 1 mg/kg [13]: 52.8% | remaining at 1 h [14]: 99.7% | Cmax [6]: 4950 ng/mL | clearance [7]: 11 mL/min/kg | solubility [3]: 31.8 mg/mL (≈ 92.1 mM) | IC50 [1]: 5 nM | half-life [8]: 1.7 h | TGI (U-87MG ATCC): Dose-dependent effect | inhibition in vivo at 2.5 mg/kg [15]: 76.6% | inhibition in vivo at 10 mg/kg [16]: 92.8% | IC50 (NCI-H441): 6 nM | Vd [9]: 1.2 L/kg | IC50 [17]: 3 nM | remaining at 1 h [18]: 99.1% | AUC(0-t) at 8 h [10]: 5590 ng·h/mL

SMILES: C[C@@H](c1ccn2nccc2c1)n1nnc2ncc(-c3cnn(CCO)c3)nc21
IC50 (NCI-H441): 16 nM

SMILES: FC(F)(F)Cn1cc(-c2cnc3nnn(Cc4ccc5nccn5c4)c3n2)cn1
IC50 (NCI-H441): 104 nM

SMILES: Cn1cc(-c2cnc3nnn(Cc4cc5[nH]ncc5s4)c3n2)cn1
remaining at 0.5 h, 1 µM [4]: 19.4% | IC50 (NCI-H441): 178 nM

SMILES: Cn1cc(-c2cnc3nnn(Cc4ccc5ncnn5c4)c3n2)cn1
IC50 (NCI-H441): 425 nM

SMILES: Fc1ccc(-c2cnc3nnn(Cc4ccc5nccn5c4)c3n2)cc1
IC50 (NCI-H441): 116 nM

SMILES: C[C@H](c1ccc2nccn2c1)n1nnc2ncc(-c3cnn(C)c3)nc21
IC50 [1]: 32 nM | IC50 (NCI-H441): 113 nM | IC50 [17]: 32 nM

SMILES: Cn1cc(-c2cnc3nnn(Cc4cc5cnccc5s4)c3n2)cn1
remaining at 0.5 h, 1 µM [4]: 23.5% | IC50 (NCI-H441): 177 nM

SMILES: Cn1cc(-c2cnc3nnn(Cc4ccn5nccc5c4)c3n2)cn1
remaining at 0.5 h, 1 µM [4]: 36.7% | IC50 (NCI-H441): 183 nM

SMILES: Cn1cc(-c2cnc3nnn(Cc4ccc5nccn5c4)c3n2)cn1
remaining at 0.5 h, 1 µM [4]: 70.8% | bioavailability [5]: 46% | Cmax [6]: 1380 ng/mL | clearance [7]: 71.3 mL/min/kg | half-life [8]: 1.3 h | IC50 (NCI-H441): 73 nM | Vd [9]: 5.4 L/kg | AUC(0-t) at 8 h [10]: 1070 ng·h/mL

SMILES: FC(F)(F)Cn1cc(-c2cnc3nnn(Cc4ccn5nccc5c4)c3n2)cn1
remaining at 0.5 h, 1 µM [4]: 63.6% | IC50 (NCI-H441): 77 nM

Second part, the molecule after the results:

remaining at 0.5 h, 1 µM [4]: 82.6% | IC50 (NCI-H441): 25 nM
SMILES: OCCn1cc(-c2cnc3nnn(Cc4c[nH]c5ncccc45)c3n2)cn1

remaining at 0.5 h, 1 µM [4]: 93.3% | bioavailability [5]: 90.8% | Cmax [6]: 1920 ng/mL | clearance [7]: 21.5 mL/min/kg | half-life [8]: 3.7 h | IC50 (NCI-H441): 66 nM | Vd [9]: 2.4 L/kg | AUC(0-t) at 8 h [10]: 7000 ng·h/mL
SMILES: OCCn1cc(-c2cnc3nnn(Cc4ccn5nccc5c4)c3n2)cn1

IC50 (NCI-H441): 184 nM
SMILES: OCCn1cc(-c2cnc3nnn(Cc4ccc5nccn5c4)c3n2)cn1

remaining at 0.5 h, 1 µM [4]: 83% | IC50 (NCI-H441): 70 nM
SMILES: FC(F)(F)Cn1cc(-c2cnc3nnn(Cc4n[nH]c5ncccc45)c3n2)cn1

IC50 (NCI-H441): 287 nM
SMILES: OCCn1cc(-c2cnc3nnn(Cc4n[nH]c5ncccc45)c3n2)cn1

IC50 (NCI-H441): 172 nM
SMILES: N#Cc1ccc(-c2cnc3nnn(Cc4n[nH]c5ncccc45)c3n2)cn1

remaining at 0.5 h, 1 µM [4]: 102% | IC50 (NCI-H441): 66 nM
SMILES: Cn1cc(-c2cnc3nnn(Cc4n[nH]c5ncccc45)c3n2)cn1

IC50 (NCI-H441): 165 nM
SMILES: C[C@H](c1ccn2nccc2c1)n1nnc2ncc(-c3cnn(CCO)c3)nc21
